From ChEMBL document CHEMBL4368925, “Design, synthesis, and screening of novel ursolic acid derivatives as potential anti-cancer agents that target the HIF-1α pathway” (Bioorg Med Chem Lett, 2019)

Tested on: Hep 3B2
Experiment: Cytotoxicity against human Hep3B cells assessed as reduction in cell viability after 24 hrs in normoxic condition by MTT assay
Format: cell-based
Outline: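 Hep3B viability by MTT assay after 24 h compound treatment under normoxia; table values are means, n=3.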

Structure (SMILES) | IC50
C[C@H]1[C@H](C)CC[C@]2(C(=O)OCc3ccc(Cl)cc3)CC[C@]3(C)C(=CC[C@@H]4[C@@]5(C)CC/C(=N\NC(=N)N)C(C)(C)[C@@H]5CC[C@]43C)[C@H]12 | 32.1 µM
C[C@H]1[C@H](C)CC[C@]2(C(=O)O)CC[C@]3(C)C(=CC[C@@H]4[C@@]5(C)CC(=C\c6cccc(Br)c6)/C(=N\NC(=N)N)C(C)(C)[C@@H]5CC[C@]43C)[C@H]12 | > 100 µM
C[C@H]1[C@H](C)CC[C@]2(C(=O)O)CC[C@]3(C)C(=CC[C@@H]4[C@@]5(C)CC[C@H](O)C(C)(C)[C@@H]5CC[C@]43C)[C@H]12 [URSOLIC ACID] | 23.8 µM
C[C@H]1[C@H](C)CC[C@]2(C(=O)O)CC[C@]3(C)C(=CC[C@@H]4[C@@]5(C)CC/C(=N\NC(N)=S)C(C)(C)[C@@H]5CC[C@]43C)[C@H]12 | > 100 µM
C[C@H]1[C@H](C)CC[C@]2(C(=O)O)CC[C@]3(C)C(=CC[C@@H]4[C@@]5(C)CC(=C\c6ccc(F)cc6)/C(=N\NC(=N)N)C(C)(C)[C@@H]5CC[C@]43C)[C@H]12 | > 100 µM
C[C@H]1[C@H](C)CC[C@]2(C(=O)O)CC[C@]3(C)C(=CC[C@@H]4[C@@]5(C)CC(=C\c6c(Cl)cccc6Cl)/C(=N\NC(=N)N)C(C)(C)[C@@H]5CC[C@]43C)[C@H]12 | > 100 µM
COC(=O)[C@]12CC[C@@H](C)[C@H](C)[C@H]1C1=CC[C@@H]3[C@@]4(C)CC/C(=N\NC(=N)N)C(C)(C)[C@@H]4CC[C@@]3(C)[C@]1(C)CC2 | > 100 µM
CCOC(=O)[C@]12CC[C@@H](C)[C@H](C)[C@H]1C1=CC[C@@H]3[C@@]4(C)CC/C(=N\NC(=N)N)C(C)(C)[C@@H]4CC[C@@]3(C)[C@]1(C)CC2 | 6 µM
C[C@H]1[C@H](C)CC[C@]2(C(=O)O)CC[C@]3(C)C(=CC[C@@H]4[C@@]5(C)CC(=C\c6ccc(Cl)cc6Cl)/C(=N\NC(=N)N)C(C)(C)[C@@H]5CC[C@]43C)[C@H]12 | > 100 µM
C[C@H]1[C@H](C)CC[C@]2(C(=O)OCc3ccc(Cl)cc3Cl)CC[C@]3(C)C(=CC[C@@H]4[C@@]5(C)CC/C(=N\NC(=N)N)C(C)(C)[C@@H]5CC[C@]43C)[C@H]12 | > 100 µM
C[C@H]1[C@H](C)CC[C@]2(C(=O)O)CC[C@]3(C)C(=CC[C@@H]4[C@@]5(C)CC(=C\c6ccccc6Cl)/C(=N\NC(=N)N)C(C)(C)[C@@H]5CC[C@]43C)[C@H]12 | > 100 µM
C[C@H]1[C@H](C)CC[C@]2(C(=O)O)CC[C@]3(C)C(=CC[C@@H]4[C@@]5(C)CC(=C\c6ccco6)/C(=N\NC(=N)N)C(C)(C)[C@@H]5CC[C@]43C)[C@H]12 | > 100 µM
C[C@H]1[C@H](C)CC[C@]2(C(=O)O)CC[C@]3(C)C(=CC[C@@H]4[C@@]5(C)CC(=C\c6cccs6)/C(=N\NC(=N)N)C(C)(C)[C@@H]5CC[C@]43C)[C@H]12 | > 100 µM
C[C@H]1[C@H](C)CC[C@]2(C(=O)O)CC[C@]3(C)C(=CC[C@@H]4[C@@]5(C)CC(=C\c6cccc(F)c6)/C(=N\NC(=N)N)C(C)(C)[C@@H]5CC[C@]43C)[C@H]12 | 10.5 µM
C[C@H]1[C@H](C)CC[C@]2(C(=O)OCc3c(Cl)cccc3Cl)CC[C@]3(C)C(=CC[C@@H]4[C@@]5(C)CC/C(=N\NC(=N)N)C(C)(C)[C@@H]5CC[C@]43C)[C@H]12 | 22.3 µM
C[C@H]1[C@H](C)CC[C@]2(C(=O)OCc3cccc(Cl)c3)CC[C@]3(C)C(=CC[C@@H]4[C@@]5(C)CC/C(=N\NC(=N)N)C(C)(C)[C@@H]5CC[C@]43C)[C@H]12 | 34.1 µM
C[C@H]1[C@H](C)CC[C@]2(C(=O)OCc3ccc(F)cc3)CC[C@]3(C)C(=CC[C@@H]4[C@@]5(C)CC/C(=N\NC(=N)N)C(C)(C)[C@@H]5CC[C@]43C)[C@H]12 | 12.9 µM
C[C@H]1[C@H](C)CC[C@]2(C(=O)O)CC[C@]3(C)C(=CC[C@@H]4[C@@]5(C)CC(=C\c6ccc([N+](=O)[O-])cc6)/C(=N\NC(=N)N)C(C)(C)[C@@H]5CC[C@]43C)[C@H]12 | > 100 µM
C[C@H]1[C@H](C)CC[C@]2(C(=O)O)CC[C@]3(C)C(=CC[C@@H]4[C@@]5(C)CC(=C\c6cccc7ccccc67)/C(=N\NC(=N)N)C(C)(C)[C@@H]5CC[C@]43C)[C@H]12 | > 100 µM
C[C@H]1[C@H](C)CC[C@]2(C(=O)O)CC[C@]3(C)C(=CC[C@@H]4[C@@]5(C)CC/C(=N\NC(=N)N)C(C)(C)[C@@H]5CC[C@]43C)[C@H]12 | > 100 µM
C[C@H]1[C@H](C)CC[C@]2(C(=O)O)CC[C@]3(C)C(=CC[C@@H]4[C@@]5(C)CC(=C\c6ccccc6F)/C(=N\NC(=N)N)C(C)(C)[C@@H]5CC[C@]43C)[C@H]12 | > 100 µM
C[C@H]1[C@H](C)CC[C@]2(C(=O)O)CC[C@]3(C)C(=CC[C@@H]4[C@@]5(C)CC(=C\c6ccccc6)/C(=N\NC(=N)N)C(C)(C)[C@@H]5CC[C@]43C)[C@H]12 | > 100 µM
C[C@H]1[C@H](C)CC[C@]2(C(=O)O)CC[C@]3(C)C(=CC[C@@H]4[C@@]5(C)CC(=C\c6cccc(Cl)c6)/C(=N\NC(=N)N)C(C)(C)[C@@H]5CC[C@]43C)[C@H]12 | > 100 µM
CCCCCOC(=O)[C@]12CC[C@@H](C)[C@H](C)[C@H]1C1=CC[C@@H]3[C@@]4(C)CC/C(=N\NC(=N)N)C(C)(C)[C@@H]4CC[C@@]3(C)[C@]1(C)CC2 | 22 µM
C[C@H]1[C@H](C)CC[C@]2(C(=O)O)CC[C@]3(C)C(=CC[C@@H]4[C@@]5(C)CC/C(=N\NC(N)=O)C(C)(C)[C@@H]5CC[C@]43C)[C@H]12 | 69.8 µM
Cc1ccc(/C=C2\C[C@]3(C)[C@H]4CC=C5[C@@H]6[C@@H](C)[C@H](C)CC[C@]6(C(=O)O)CC[C@@]5(C)[C@]4(C)CC[C@H]3C(C)(C)\C2=N\NC(=N)N)cc1 | > 100 µM
C[C@H]1[C@H](C)CC[C@]2(C(=O)O)CC[C@]3(C)C(=CC[C@@H]4[C@@]5(C)CC(=C\c6ccccc6Br)/C(=N\NC(=N)N)C(C)(C)[C@@H]5CC[C@]43C)[C@H]12 | > 100 µM
Cc1ccc(COC(=O)[C@]23CC[C@@H](C)[C@H](C)[C@H]2C2=CC[C@@H]4[C@@]5(C)CC/C(=N\NC(=N)N)C(C)(C)[C@@H]5CC[C@@]4(C)[C@]2(C)CC3)cc1 | 18 µM
